# In the library only some 3.5% were active in any assay of this set; here they are far more common.
# RGS4 block: inhibitors of human RGS4; 310,000 compounds, 0.45% hits; HEK293 M3R/RGS4 inducible, Fluo-4 calcium flux; hits give high values; triggered by carbachol at its EC20; B-score at 10 µM; P49798;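 active = B-score, a plate-corrected calcium signal, over three deviations above library mean, with baseline fluorescence within five deviations of library mean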;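 note: RGS4 expression induced by doxycycline in cells with stable M3 receptor; B-score is computed from the integrated fluorescence ratio over baseline after carbachol; higher B-score means a larger calcium signal and so more RGS4 inhibition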
# Target sequence (P49798 whole entry, looked up): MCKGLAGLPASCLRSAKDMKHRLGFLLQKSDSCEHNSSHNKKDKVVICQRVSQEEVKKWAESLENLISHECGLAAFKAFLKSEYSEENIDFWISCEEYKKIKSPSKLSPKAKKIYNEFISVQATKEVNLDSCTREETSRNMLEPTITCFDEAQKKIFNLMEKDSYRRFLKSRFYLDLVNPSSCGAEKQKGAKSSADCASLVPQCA
# MrgX1 allo act: human MrgX1 positive allosteric modulation, primary screen; 310,000 compounds, 0.63% hits; Q96LB2; B-score at 10 µM; MrgX1-HEK293, Fluo-4 calcium flux, FDSS; hits give high values;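 active = plate-corrected calcium response at least 3 library SD above typical, normal starting fluorescence, not activating the receptor alone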;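 note: compound read alongside a low EC10 to EC30 dose of BAM8-22 agonist; peak minus trough fluorescence over baseline measured at the second addition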
# Target sequence (Q96LB2 whole entry, looked up): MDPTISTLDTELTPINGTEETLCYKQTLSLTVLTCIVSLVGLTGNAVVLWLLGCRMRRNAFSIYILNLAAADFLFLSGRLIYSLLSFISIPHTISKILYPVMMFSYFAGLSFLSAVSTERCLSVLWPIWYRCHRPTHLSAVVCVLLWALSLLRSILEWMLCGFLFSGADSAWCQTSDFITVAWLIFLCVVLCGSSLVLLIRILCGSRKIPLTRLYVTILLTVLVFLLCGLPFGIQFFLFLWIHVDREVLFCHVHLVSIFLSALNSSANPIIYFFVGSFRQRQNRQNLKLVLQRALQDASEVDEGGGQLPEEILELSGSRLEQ
# MrgX1 agonist: activates human MrgX1 receptor signaling; Q96LB2; MrgX1-HEK293 cells, Fluo-4 calcium fluorescence, agonist mode; hits give high values; B-score at 10 µM; 310,000 compounds, 0.44% hits;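 active = calcium response B-score plate-corrected fluorescence ratio at least 3 library SD, with starting fluorescence B-score inside 5 SD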
#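 Material – MrgX1-expressing HEK293 cells · Input – 15,000 cells seeded per well · Dosing – compound as first of three additions · Times – overnight seeding, then 1 h dark dye loading · Measured by – kinetic Fluo-4 NW fluorescence of intracellular calcium · Read-out – B-scored fluorescence response ratio · Benchmarks – positive and negative control wells on each plate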
# RGS4 act: RGS4 potentiation or activation | HEK293 M3R/inducible RGS4, carbachol calcium flux Fluo4; hits give low values | B-score at 10 µM | 310,000 compounds, 0.92% hits | AID 463111;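 active = B-score of the integrated calcium signal more than 4 SD below the library mean, with starting fluorescence not abnormally high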;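 note: negative B-score means reduced calcium response which marks RGS4 activation or potentiation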
#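 Material: M3R-expressing HEK293 line, RGS4 induced by doxycycline | Schedule: Overnight RGS4 induction, 30 min dye load 37 °C, 20 min compound RT | Measured by: Fluo4 fluorescence kinetic imaging of calcium | Read-out: Integrated calcium ratio converted to B score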
# MrgX1 antag: antagonists of human MrgX1 receptor | Q96LB2 | MRGX1-HEK293 calcium flux, Fluo-4, BAM8-22 antagonism; hits give low values | B-score at 10 µM | 310,000 compounds, 1.3% hits | AID 588676;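 active = calcium-response B-score plate-corrected more than 3 library SD below zero, starting fluorescence within 5 deviations, no agonist response on first addition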;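 note: peak minus trough fluorescence over baseline after final BAM8-22 challenge near maximal dose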
# MrgX1 ag reconf: reconfirmed activator of human MrgX1 receptor signaling | activation, % at 10 µM | 600 compounds, 78% hits | shares compounds with MrgX1 agonist | MrgX1-HEK293, Fluo-4 calcium fluorescence, FDSS;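 active = calcium signal rise, corrected for plate position, at least 3 library SD high, with starting brightness within 5 such deviations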
# HEK293 Ca flux: MrgX1 antagonist counter-screen hit in parental HEK293 cells | shares compounds with MrgX1 antag | Fluo-4 calcium fluorescence, FDSS | fluorescence ratio F(max-min)/F0 at 10 µM | 4,000 compounds, 2% hits;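 active = duplicate-averaged calcium fluorescence ratio at least three times the standard deviation of buffer wells, a nonspecific response in parental cells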
# HEK293 Ca counter: activity in parental HEK293 cells without MrgX1. shares compounds with MrgX1 antag. parental HEK293 calcium flux, Fluo-4 fluorescence ratio; hits give high values. fluorescence ratio F(max-min)/F0 at 10 µM. 4,000 compounds, 0.4% hits;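 active = calcium fluorescence ratio, averaged over duplicates, at least 3 SD of the buffer-well ratio, meaning a nonspecific response in receptor-free cells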;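 note: untransfected parental HEK293 lacking MrgX1 used as counterscreen for MrgX1 allosteric activators; fluorescence change taken during the second addition on a kinetic imager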
# HEK293 Ca cntr2: activity in parental HEK293 cells lacking MrgX1 receptor; shares compounds with MrgX1 antag; Fluo-4 calcium fluorescence (FDSS); hits give high values; fluorescence ratio F(max-min)/F0 at 10 µM; 4,000 compounds, 8.7% hits; AID 624115;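 active = calcium fluorescence ratio at least three times the spread of buffer wells, meaning a non-specific response in parental cells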
# A number is an active result; i = inactive; nt = no result shown.
SMILES,RGS4 block,MrgX1 allo act,MrgX1 agonist,RGS4 act,MrgX1 antag,MrgX1 ag reconf,HEK293 Ca flux,HEK293 Ca counter,HEK293 Ca cntr2
CCC1c2ccc(C)n2CCN1C(=O)Nc1cc(Cl)ccc1OC (stereo not drawn),i,i,33,i,i,i,i,i,i
N[C@@H](Cc1c[nH]c2ccc(O)cc12)C(=O)O,nt,i,32.2,nt,i,i,i,i,i
CCOC(=O)c1c(CSC(=N)N)n(C)c2cc(Br)c(OC(C)=O)cc12,i,i,46,i,i,188%,i,i,i
N#CCCN(C(=O)COC(=O)c1ccc2c(=O)n3c(nc2c1)CCC3)c1ccc(F)cc1,i,i,i,i,i,nt,nt,nt,nt
O=C(CCCN1Cc2ccccc2C1)c1ccc(F)cc1,i,i,37.8,i,i,145.1%,i,i,i
O=c1c2ccccc2sc2ccc(NCCCN3CCOCC3)cc12,i,i,34,i,i,324%,i,i,107
Cc1ccc(NC(=O)CCc2nc3ccccc3c(=O)[nH]2)cc1S(=O)(=O)N1CCOCC1,i,i,i,i,i,nt,nt,nt,nt
N#CC1=C(N)Oc2cc(O)ccc2C1c1cccs1 (stereo not drawn),i,i,28.5,i,i,i,i,i,i
Cc1cc(C)cc(N/C(N)=N/c2nc(C)cc(C)n2)c1,i,i,32.8,i,i,131.8%,i,i,i
Cc1nc2ccccn2c1C(=O)N/N=C/c1ccc([N+](=O)[O-])cc1,i,i,i,i,i,nt,nt,nt,nt
COC(=O)CSc1nc(C)cc(C(F)(F)F)c1C#N,i,i,i,i,i,nt,nt,nt,nt
CC(C)(C)Nc1c2ccccc2nc2ccccc12,i,i,35,i,i,157%,i,i,i
Cc1[nH]n(-c2ccccc2)c(=O)c1Sc1ccc(Cl)cc1,i,i,i,i,i,nt,nt,nt,nt
CCOC(=O)CC(=O)CSc1nc(-c2cccnc2)ccc1C#N,i,i,37,i,i,275%,i,i,66
Cc1ccc(OCCCN2CCOCC2)cc1,i,i,i,i,i,nt,nt,nt,nt
OC(C#Cc1ccccn1)c1cccs1 (stereo not drawn),i,i,44,i,i,i,i,i,i
CN1CCN(C(=O)C2CCCN(S(=O)(=O)c3ccc(Cl)cc3)C2)CC1 (stereo not drawn),i,i,i,i,i,nt,nt,nt,nt
CCCNC(=O)c1ccccc1NC(=O)Nc1ccccc1C,nt,i,i,nt,i,nt,nt,nt,nt
COCC(=O)Nc1cc(C(=O)Nc2cccc(C)c2C)ccc1Cl,i,i,i,i,i,nt,nt,nt,nt
CCSc1nnc(NC(=O)COc2ccccc2)s1,i,i,i,i,i,nt,nt,nt,nt
CCOC(=O)CSc1nc(-c2ccncc2)ccc1C#N,i,i,29,i,i,150%,i,i,i
COc1ccc(S(=O)(=O)N(C)C)cc1NC(=O)CCNC(=O)c1ccccc1OC,i,i,i,i,i,nt,nt,nt,nt
Cc1ccc(-c2ccc(C3C(C#N)=C(N)Oc4n[nH]c(C)c43)o2)cc1 (stereo not drawn),i,i,36.8,i,i,128.9%,i,i,i
CCCCCCCOC(=O)C1=C(C)Nc2ncnn2C1c1cccs1 (stereo not drawn),i,i,i,i,i,nt,nt,nt,nt
Cc1nn(-c2ccccc2)c2c1cc1c(=O)n(C)c(=O)nc-1n2-c1ccccc1F,i,i,i,i,i,nt,nt,nt,nt
SMILES,RGS4 block,MrgX1 allo act,MrgX1 agonist,RGS4 act,MrgX1 antag,MrgX1 ag reconf,HEK293 Ca flux,HEK293 Ca counter,HEK293 Ca cntr2
Nc1nc(-c2ccc(Br)cc2)cs1,i,i,i,i,i,nt,nt,nt,nt
COc1ccc2c(n1)Sc1nc3ccccc3nc1N2,i,i,40,i,i,501.1%,0.184,i,122
COCCNC(=O)Cn1cc(/C=C(\C#N)C(=O)NC2CCCC2)c2ccccc21,i,i,i,i,i,nt,nt,nt,nt
Cc1nnc(C)n1/N=C/c1ccc(-c2ccccc2Cl)o1,i,i,i,i,i,nt,nt,nt,nt
CC(C)c1ccc(N(C(=O)c2csnn2)C(C(=O)NC2CCCC2)c2cccnc2)cc1 (stereo not drawn),i,i,33,i,i,i,i,i,i
CC(C)N1CCc2c(sc(NC(=O)c3ccc(C(=O)c4ccccc4)cc3)c2C(N)=O)C1,i,i,36,i,i,i,i,i,i
CC(=O)Nc1cccc(OC(=O)c2ccoc2C)c1,i,i,33,i,i,128%,i,i,46
CCOC(=O)c1c(N)sc2c(OCC)c(Br)ccc12,i,i,i,i,i,nt,nt,nt,nt
Cc1ccc(CC(=O)Nc2ccccc2N2CCOCC2)cc1C,nt,i,35,nt,i,94%,i,i,i
O=C(NC1=C(Nc2ccc(Cl)cc2)C(=O)c2ccccc2C1=O)c1ccccc1,i,i,i,i,i,nt,nt,nt,nt
Cc1cc(C)nc(/N=C(\N)Nc2ccc(C(C)C)cc2)n1,i,i,32.5,i,i,118.8%,i,i,i
Cc1ncoc1C(=O)N1CCCC(C(=O)c2ccc(Oc3ccccc3)cc2)C1 (stereo not drawn),i,i,i,i,i,nt,nt,nt,nt
N/C(=N\OC(=O)c1ccc(Cl)c(Cl)c1)c1cccnc1,i,i,i,i,i,nt,nt,nt,nt
O=C(NC(=S)NNC(=O)c1ccco1)c1ccc(Br)cc1,i,i,135,i,i,543%,i,i,98
Cc1ccc(-c2n[nH]c(=O)c3ccccc23)cc1S(=O)(=O)NCC1CCCO1 (stereo not drawn),i,i,39.6,i,i,174.1%,i,i,i
COc1cccc(CN2CCN(Cc3cc4ccccc4[nH]3)CC2CCO)c1 (stereo not drawn),i,i,123,i,i,313%,i,i,49
O=C1CSc2ccc(C(=O)NCCC3=CCCCC3)cc2N1,i,i,119,i,i,i,i,i,i
C#CCN(C(=O)CC1C(=O)NCCN1C/C=C/c1ccccc1)C1CCCCC1 (stereo not drawn),i,i,i,i,i,nt,nt,nt,nt
CC(C)CCNc1nc(-c2ccco2)c2c(c1C#N)CCCC2,i,i,27,i,i,i,i,i,i

# Screening results from PubChem.
